For orientation: Ki means a measure of affinity in units of concentration, obtained from inhibition or displacement. For orientation: IC50 means the concentration that inhibits the measured activity by half.

Chain of Apoptosis regulator Bcl-2 (P10415 whole entry): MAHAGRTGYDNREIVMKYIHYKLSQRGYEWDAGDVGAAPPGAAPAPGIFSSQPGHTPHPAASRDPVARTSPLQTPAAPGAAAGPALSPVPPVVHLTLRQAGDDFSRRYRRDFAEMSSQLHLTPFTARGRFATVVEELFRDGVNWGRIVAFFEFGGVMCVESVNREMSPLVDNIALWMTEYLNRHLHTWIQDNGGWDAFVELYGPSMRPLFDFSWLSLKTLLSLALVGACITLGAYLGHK

The first assay concerns the target Apoptosis regulator Bcl-2 (Homo sapiens, UniProt P10415). As to the kind of experiment: Inhibition of Bak peptide binding to human recombinant Bcl2. A digest of the protocol:
(§1)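 Fluorescence polarization competition against 50 nM fluorescein-labelled Bak peptide, in PBS pH 7.0 with 1 mM DTT. Protein set for 60% peptide complex: Bcl-2 1000 nM, Bcl-XL 880nM, Bcl-w 1200 nM. Compounds added from 3-fold DMSO stock dilutions (10 mM down). Incubation 1 h at 23 °C, read in mP, peptide-only interference subtracted. Ki fitted from FP change versus competitor concentration.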
With `CCOC(=O)[C@H](Cc1ccccc1)N1C(=O)/C(=C/c2ccc(Br)cc2)SC1=S`, the Ki is 260 µM.

Consider `O=C(OCCOCCOCCOC(=O)[C@H](Cc1ccccc1)N1C(=O)/C(=C/c2ccc(Br)cc2)SC1=S)[C@H](Cc1ccccc1)N1C(=O)/C(=C/c2ccc(Br)cc2)SC1=S`, for which the Ki amounted to 161 µM.

For `CCOC(=O)[C@H](Cc1ccccc1)N1C(=O)/C(=C/c2ccc(OCOc3ccc(/C=C4\SC(=S)N([C@@H](Cc5ccccc5)C(=O)OCC)C4=O)cc3)cc2)SC1=S`, the Ki amounted to 226 µM.

In the case of `O=C(OCCOC(=O)[C@H](Cc1ccccc1)N1C(=O)/C(=C/c2ccc(Br)cc2)SC1=S)[C@H](Cc1ccccc1)N1C(=O)/C(=C/c2ccc(Br)cc2)SC1=S`, the Ki stood at 243 µM.

`O=C(OCCOCCOC(=O)[C@H](Cc1ccccc1)N1C(=O)/C(=C/c2ccc(Br)cc2)SC1=S)[C@H](Cc1ccccc1)N1C(=O)/C(=C/c2ccc(Br)cc2)SC1=S`: the inhibitory constant (Ki) is above 1000 µM.

On to `O=C(O)[C@H](Cc1ccccc1)N1C(=O)/C(=C/c2ccc(OCCOCCOc3ccc(/C=C4\SC(=S)N([C@@H](Cc5ccccc5)C(=O)O)C4=O)cc3)cc2)SC1=S`, for which the inhibition constant Ki came out at 4.3 µM.

For `O=C(O)[C@H](Cc1ccccc1)N1C(=O)/C(=C/c2ccc(OCCOCCOCCOc3ccc(/C=C4\SC(=S)N([C@@H](Cc5ccccc5)C(=O)O)C4=O)cc3)cc2)SC1=S`, the inhibition constant (Ki) came to 21.2 µM.

As for `O=C(O)[C@H](Cc1ccccc1)N1C(=O)/C(=C/c2ccc(OCCOc3ccc(/C=C4\SC(=S)N([C@@H](Cc5ccccc5)C(=O)O)C4=O)cc3)cc2)SC1=S`, the Ki came to 1.7 µM.

Take `O=C(O)[C@H](Cc1ccccc1)N1C(=O)/C(=C/c2ccc(OCOc3ccc(/C=C4\SC(=S)N([C@@H](Cc5ccccc5)C(=O)O)C4=O)cc3)cc2)SC1=S`: the inhibitory constant (Ki) came out at 4.3 µM.

A further assay addresses T1, Bcl-2-like protein 2 (Homo sapiens, UniProt Q92843).
T1 sequence (Q92843 whole entry): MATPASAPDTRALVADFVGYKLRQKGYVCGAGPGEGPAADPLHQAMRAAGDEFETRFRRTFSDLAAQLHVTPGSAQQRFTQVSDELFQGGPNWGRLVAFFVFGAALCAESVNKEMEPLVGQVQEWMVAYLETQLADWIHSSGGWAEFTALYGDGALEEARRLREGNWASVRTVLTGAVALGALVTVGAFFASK
The assay can be described thus: Inhibition of Bak peptide binding to human recombinant Bcl-w. Put shortly:
as §1
As for `CCOC(=O)[C@H](Cc1ccccc1)N1C(=O)/C(=C/c2ccc(Br)cc2)SC1=S`, the Ki is 116 µM.

As for `O=C(OCCOCCOCCOC(=O)[C@H](Cc1ccccc1)N1C(=O)/C(=C/c2ccc(Br)cc2)SC1=S)[C@H](Cc1ccccc1)N1C(=O)/C(=C/c2ccc(Br)cc2)SC1=S`, the Ki came out at 88.3 µM.

Take `CCOC(=O)[C@H](Cc1ccccc1)N1C(=O)/C(=C/c2ccc(OCOc3ccc(/C=C4\SC(=S)N([C@@H](Cc5ccccc5)C(=O)OCC)C4=O)cc3)cc2)SC1=S`: the Ki worked out at 39.2 µM.

Take `O=C(OCCOC(=O)[C@H](Cc1ccccc1)N1C(=O)/C(=C/c2ccc(Br)cc2)SC1=S)[C@H](Cc1ccccc1)N1C(=O)/C(=C/c2ccc(Br)cc2)SC1=S`: the inhibition constant Ki is 101 µM.

In the case of `O=C(OCCOCCOC(=O)[C@H](Cc1ccccc1)N1C(=O)/C(=C/c2ccc(Br)cc2)SC1=S)[C@H](Cc1ccccc1)N1C(=O)/C(=C/c2ccc(Br)cc2)SC1=S`, the Ki was determined as 99 µM.

Consider `O=C(O)[C@H](Cc1ccccc1)N1C(=O)/C(=C/c2ccc(OCCOCCOc3ccc(/C=C4\SC(=S)N([C@@H](Cc5ccccc5)C(=O)O)C4=O)cc3)cc2)SC1=S`, for which the Ki is 2.2 µM.

As to `O=C(O)[C@H](Cc1ccccc1)N1C(=O)/C(=C/c2ccc(OCCOCCOCCOc3ccc(/C=C4\SC(=S)N([C@@H](Cc5ccccc5)C(=O)O)C4=O)cc3)cc2)SC1=S`, the inhibition constant (Ki) was found to be 13.7 µM.

With `O=C(O)[C@H](Cc1ccccc1)N1C(=O)/C(=C/c2ccc(OCCOc3ccc(/C=C4\SC(=S)N([C@@H](Cc5ccccc5)C(=O)O)C4=O)cc3)cc2)SC1=S`, the Ki was found to be 1.3 µM.

`O=C(O)[C@H](Cc1ccccc1)N1C(=O)/C(=C/c2ccc(OCOc3ccc(/C=C4\SC(=S)N([C@@H](Cc5ccccc5)C(=O)O)C4=O)cc3)cc2)SC1=S`: the Ki worked out at 2.3 µM.

Test system in another assay: not listed separately
As to the kind of experiment: Induction of cytochrome c release from mouse liver mitochondria. The format is functional. A digest of the protocol:
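Mouse liver mitochondria were isolated by differential centrifugation in Tris-MOPS/EGTA/sucrose buffer pH 7.4 and diluted to 1mg/ml in KCl-based buffer. They were incubated 1 hour at 30 °C with increasing compound concentrations, with DMSO kept equal, then pelleted at 13,000g for 10 minutes. Cytochrome c release was assessed, and the concentration giving 50% release was reported.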
The molecule `O=C(O)[C@H](Cc1ccccc1)N1C(=O)/C(=C/c2ccc(Br)cc2)SC1=S` returned a half-maximal inhibitory concentration (IC50) of 69.1 µM.

On to `O=C(O)[C@H](Cc1ccccc1)N1C(=O)/C(=C/c2ccc(OCCOc3ccc(/C=C4\SC(=S)N([C@@H](Cc5ccccc5)C(=O)O)C4=O)cc3)cc2)SC1=S`, for which inhibition was half-maximal at 6.1 µM (IC50).

For the origin of these results see ChEMBL document CHEMBL1142253, “Development of dimeric modulators for anti-apoptotic Bcl-2 proteins” (Bioorg Med Chem Lett, 2008).
